According to ChEMBL document CHEMBL4002590, “Design and Synthesis of a Pan-Janus Kinase Inhibitor Clinical Candidate (PF-06263276) Suitable for Inhaled and Topical Delivery for the Treatment of Inflammatory Diseases of the Lungs and Skin” (J Med Chem, 2017):

Experiments:
Salmonella typhimurium = test: Genotoxicity in Salmonella typhimurium by Ames test; type: toxicity; conditions: salmonella enterica subsp. enterica serovar typhimurium
[1] = target: Tyrosine-protein kinase Lck (Homo sapiens) (UniProt P06239); test: Inhibition of recombinant human Lck kinase expressed in insect Sf21 cells at 10 uM using Ulight-Poly GAT[EAY(1:1:1)]n as substrate after 10 mins by LANCE assay
Chain of Tyrosine-protein kinase Lck (Homo sapiens) (P06239 2-509 limits assumed): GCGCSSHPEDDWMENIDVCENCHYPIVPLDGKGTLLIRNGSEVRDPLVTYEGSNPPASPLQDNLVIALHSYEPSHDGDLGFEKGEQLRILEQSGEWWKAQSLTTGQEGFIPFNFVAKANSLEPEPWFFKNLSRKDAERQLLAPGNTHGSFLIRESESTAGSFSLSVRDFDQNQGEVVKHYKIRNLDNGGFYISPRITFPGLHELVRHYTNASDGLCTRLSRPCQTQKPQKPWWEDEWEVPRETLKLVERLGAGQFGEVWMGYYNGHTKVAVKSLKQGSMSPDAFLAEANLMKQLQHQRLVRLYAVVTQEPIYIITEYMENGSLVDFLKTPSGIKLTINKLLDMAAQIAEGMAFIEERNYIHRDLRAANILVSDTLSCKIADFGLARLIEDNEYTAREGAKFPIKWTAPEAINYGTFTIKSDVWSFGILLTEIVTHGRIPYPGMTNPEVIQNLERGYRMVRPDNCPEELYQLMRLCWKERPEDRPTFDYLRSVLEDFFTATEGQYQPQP
Outline: (§1)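 Single-point screen at 10 μM within a broad panel of radioligand binding and enzyme inhibition assays covering receptors, transporters, enzymes and ion channels.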

[2] = target: Acetylcholinesterase (Homo sapiens) (UniProt P22303); test: Inhibition of recombinant human acetylcholinesterase expressed in HEK-293 cells at 10 uM using acetylthiocholine substrate after 30 mins by photometry; type: cell-based; outline: as §1
Chain of Acetylcholinesterase (Homo sapiens) (P22303 whole entry): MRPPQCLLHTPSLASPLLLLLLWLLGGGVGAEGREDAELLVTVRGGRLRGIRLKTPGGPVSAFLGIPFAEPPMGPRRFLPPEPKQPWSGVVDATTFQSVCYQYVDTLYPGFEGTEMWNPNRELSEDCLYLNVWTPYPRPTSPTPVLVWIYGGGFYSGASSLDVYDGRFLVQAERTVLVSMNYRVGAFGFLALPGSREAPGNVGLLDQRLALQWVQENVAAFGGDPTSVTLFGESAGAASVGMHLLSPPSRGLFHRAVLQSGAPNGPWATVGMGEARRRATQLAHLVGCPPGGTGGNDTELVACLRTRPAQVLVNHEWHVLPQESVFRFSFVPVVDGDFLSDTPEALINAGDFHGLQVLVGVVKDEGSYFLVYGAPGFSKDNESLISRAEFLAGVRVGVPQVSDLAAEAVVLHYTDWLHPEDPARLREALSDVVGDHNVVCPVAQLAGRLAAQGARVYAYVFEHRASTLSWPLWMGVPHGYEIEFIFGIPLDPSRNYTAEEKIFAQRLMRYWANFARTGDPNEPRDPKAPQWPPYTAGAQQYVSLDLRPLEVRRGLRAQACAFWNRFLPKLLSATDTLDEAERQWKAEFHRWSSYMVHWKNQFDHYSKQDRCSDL

[3] = Drug metabolism in human liver microsomes assessed as UGT-mediated compound glucuronidation per mg protein in presence of microsomal activator Brij58 and cofactor UDPGA; type: ADME
Outline: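 Human liver microsomes supplemented with the activator Brij58 and cofactor UDPGA, NADPH omitted, to measure phase II glucuronidation turnover.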

Rattus norvegicus [4] = test: Intrinsic clearance in rat at 0.5 mg/kg, iv; type: ADME, organism-based; conditions: in vivo
[5] = Chemical stability in pH 8 solution at 40 degC after 1 to 2 days; type: physicochemical; conditions: buffer
Outline: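 Hydrolytic stability followed over 1–2 days at pH 8.0 and 40 °C; percent degradation recorded.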

Mus musculus [6] = test: Effect on nerve activation in mouse up to 2 mg inhalation administered as micelle vehicle to delta fiber sensory nerve preparation; conditions: in vivo, inhaled_or_intranasal
Outline: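 Mouse A delta fiber sensory nerve preparation given up to 2 mg in 400 μL of micelle vehicle; nerve activation recorded.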

Rattus norvegicus [7] = test: Genotoxicity in iv dosed rat after 7 days by peripheral blood micronucleus assay; type: toxicity, organism-based; conditions: in vivo, 168 h
Rattus norvegicus [8] = organism: Rattus norvegicus; test: Displacement of [3H]batrachotoxinin from rat cerebral cortex sodium channel site-2 at 10 uM after 60 mins by scintillation counting method relative to control; outline: as §1
[9] = Plasma protein binding in rat at 0.5 mg/kg, iv; type: ADME, organism-based; conditions: read-out: PPB
[10] = target: Alpha-2B adrenergic receptor (Homo sapiens) (UniProt P18089); test: Antagonist activity at recombinant human alpha 2B adrenergic receptor expressed in HEK293 cells assessed as inhibition of dexmedetomidine-induced cAMP accumulation at 10 uM after 30 mins by HTRF method; type: functional, cell-based
Canis familiaris = test: Toxicity in iv dosed dog for 7 days; type: organism-based, Canis lupus familiaris; conditions: in vivo, 168 h
Outline: (§2)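 Exploratory 7-day intravenous toxicology studies in rat and dog; margins expressed over total plasma AUC relative to projected exposure at a 200 μg human lung dose.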

[11] = Plasma protein binding in dog at 0.1 mg/kg, iv administered as 30 mins infusion; type: ADME, organism-based, Canis lupus familiaris; conditions: read-out: PPB
JAK3/JAK1 (Homo sapiens) = JAK3/JAK1 (Homo sapiens) (UniProt P52333+P23458)
JAK2/JAK1 (Homo sapiens) = JAK2/JAK1 (Homo sapiens) (UniProt P23458+O60674)
[12] = target: T1, Tyrosine-protein kinase JAK2 (Homo sapiens, UniProt O60674); test: Inhibition of JAK2 homodimer in human whole blood assessed as inhibition of GM-CSF induced STAT5 phosphorylation preincubated for 45 mins followed by GM-CSF addition and measured after 20 mins by flow cytometric analysis
T1 sequence (O60674 whole entry): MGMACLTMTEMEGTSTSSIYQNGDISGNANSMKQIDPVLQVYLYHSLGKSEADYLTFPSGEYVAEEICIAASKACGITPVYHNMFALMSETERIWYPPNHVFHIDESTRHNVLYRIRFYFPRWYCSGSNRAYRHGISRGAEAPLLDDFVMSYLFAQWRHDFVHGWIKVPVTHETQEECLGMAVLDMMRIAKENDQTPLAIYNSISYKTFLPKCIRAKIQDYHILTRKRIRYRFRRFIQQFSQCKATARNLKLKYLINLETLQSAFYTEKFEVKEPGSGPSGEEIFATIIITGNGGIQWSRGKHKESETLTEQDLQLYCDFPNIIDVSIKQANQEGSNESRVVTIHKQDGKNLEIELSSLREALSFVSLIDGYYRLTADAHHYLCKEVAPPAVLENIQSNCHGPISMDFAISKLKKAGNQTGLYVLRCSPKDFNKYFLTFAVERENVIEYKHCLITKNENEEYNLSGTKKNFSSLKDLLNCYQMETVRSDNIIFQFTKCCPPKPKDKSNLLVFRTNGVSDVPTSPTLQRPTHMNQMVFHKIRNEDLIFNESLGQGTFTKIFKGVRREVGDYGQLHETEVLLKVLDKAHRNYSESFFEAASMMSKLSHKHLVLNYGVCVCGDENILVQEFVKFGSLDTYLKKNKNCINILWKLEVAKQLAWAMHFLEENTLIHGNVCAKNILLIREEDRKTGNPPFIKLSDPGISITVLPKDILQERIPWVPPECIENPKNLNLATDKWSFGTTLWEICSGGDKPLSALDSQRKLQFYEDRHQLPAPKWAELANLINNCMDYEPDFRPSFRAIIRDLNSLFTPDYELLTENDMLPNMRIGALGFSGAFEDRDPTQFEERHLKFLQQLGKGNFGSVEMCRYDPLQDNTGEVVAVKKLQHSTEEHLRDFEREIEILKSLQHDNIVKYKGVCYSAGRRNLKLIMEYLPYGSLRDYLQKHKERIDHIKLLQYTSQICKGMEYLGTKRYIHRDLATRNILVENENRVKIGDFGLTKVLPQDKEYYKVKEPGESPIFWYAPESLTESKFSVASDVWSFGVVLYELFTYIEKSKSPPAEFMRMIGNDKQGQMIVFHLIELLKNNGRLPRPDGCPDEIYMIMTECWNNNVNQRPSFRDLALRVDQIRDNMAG

[13] = target: T1, Tyrosine-protein kinase JAK2
Mus musculus [14] = test: In vivo inhibition of JAK1/JAK2 in […] dosed Balb/c mouse assessed as inhibition of IL-6 induced STAT3 phosphorylation in lungs pretreated for 15 mins followed by IL-6 stimulation measured after 30 mins by ELISA; type: functional
Outline: (§3)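 Intratracheal dosing in mouse, then IL-6 given i.t.; phosphorylated STAT3 quantified in lung. Percent inhibition ± 95% CI from the difference in geometric means between vehicle/IL-6 and vehicle/saline groups; N = 6.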

[15] = Chemical stability in pH 8 solution at 40 degC up to 6 weeks; type: physicochemical; conditions: buffer, pH 8, 1008 h
[16] = Terminal half life in dog at 0.1 mg/kg, iv administered as 30 mins infusion; type: ADME, organism-based, Canis lupus familiaris; conditions: in vivo, read-out: beta t1/2 (converted)
[17] = target: Tyrosine-protein kinase ABL1 (Homo sapiens) (UniProt P00519); test: Inhibition of recombinant human Abl kinase expressed in insect cells at 10 uM using Ulight-TK peptide substrate after 30 mins by LANCE method; outline: as §1
Chain of Tyrosine-protein kinase ABL1 (Homo sapiens) (P00519 whole entry): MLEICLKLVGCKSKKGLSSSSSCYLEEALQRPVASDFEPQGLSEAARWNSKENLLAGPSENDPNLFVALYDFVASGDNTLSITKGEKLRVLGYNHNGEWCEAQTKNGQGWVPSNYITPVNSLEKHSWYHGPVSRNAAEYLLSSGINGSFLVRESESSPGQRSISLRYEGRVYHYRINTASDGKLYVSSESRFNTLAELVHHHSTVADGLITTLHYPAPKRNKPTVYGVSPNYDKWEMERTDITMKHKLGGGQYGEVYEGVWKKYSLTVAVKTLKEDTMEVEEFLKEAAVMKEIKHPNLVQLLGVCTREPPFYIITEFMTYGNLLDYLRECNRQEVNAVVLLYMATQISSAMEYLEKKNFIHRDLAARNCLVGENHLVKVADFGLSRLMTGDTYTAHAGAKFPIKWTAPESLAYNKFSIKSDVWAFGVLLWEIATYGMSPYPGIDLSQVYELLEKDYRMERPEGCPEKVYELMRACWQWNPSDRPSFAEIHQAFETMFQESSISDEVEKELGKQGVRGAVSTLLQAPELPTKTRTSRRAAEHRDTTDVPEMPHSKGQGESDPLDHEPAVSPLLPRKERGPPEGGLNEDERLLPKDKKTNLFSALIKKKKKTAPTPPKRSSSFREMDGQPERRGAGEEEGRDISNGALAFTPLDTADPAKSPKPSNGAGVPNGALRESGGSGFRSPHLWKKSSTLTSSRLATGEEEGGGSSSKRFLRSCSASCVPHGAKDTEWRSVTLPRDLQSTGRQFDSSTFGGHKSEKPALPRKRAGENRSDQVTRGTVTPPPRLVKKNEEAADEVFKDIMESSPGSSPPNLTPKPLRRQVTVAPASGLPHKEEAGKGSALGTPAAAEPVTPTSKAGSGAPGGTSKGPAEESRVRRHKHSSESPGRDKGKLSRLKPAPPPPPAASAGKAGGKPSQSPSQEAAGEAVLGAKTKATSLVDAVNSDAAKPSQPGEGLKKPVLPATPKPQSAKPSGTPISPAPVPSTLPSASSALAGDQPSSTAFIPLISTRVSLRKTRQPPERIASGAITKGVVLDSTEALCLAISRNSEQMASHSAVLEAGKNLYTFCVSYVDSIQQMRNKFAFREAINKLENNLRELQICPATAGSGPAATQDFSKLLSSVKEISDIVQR

[18] = Chemical stability in lactose using micronized sample up to 4 weeks; type: physicochemical; conditions: 672 h
Outline: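 Jet-milled (micronized, ~2 μm) material blended with lactose and monitored for chemical and physical stability for up to 4 weeks.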

JAK1/TYK2 (Homo sapiens) = JAK1/TYK2 (Homo sapiens) (UniProt P23458+P29597)
Mus musculus [19] = test: In vivo inhibition of JAK1/JAK2 in Balb/c mouse assessed as inhibition of IL-6 induced STAT3 phosphorylation in lungs at 10 ug, it pretreated for 15 mins followed by IL-6 stimulation measured after 30 mins by ELISA relative to control; type: functional; outline: as §3
Mus musculus [20] = test: In vivo inhibition of JAK2 homodimer in Balb/c mouse assessed as inhibition of GM-CSF induced STAT5 phosphorylation in blood at 100 ug, it for 12 consecutive days; type: functional
Outline: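 After i.t. dosing in mouse, GM-CSF-induced phosphorylated STAT5 measured in blood; percent inhibition ± 95% CI from geometric means versus vehicle groups; N = 3.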

[21] = Terminal half life in iv dosed rat at 0.5 mg/kg; type: ADME, organism-based; conditions: in vivo, read-out: beta t1/2 (converted)
Rattus norvegicus [22] = test: Toxicity in iv dosed rat for 7 days; type: organism-based; conditions: in vivo, 168 h; outline: as §2
[23] = target: Vascular endothelial growth factor receptor 2 (Homo sapiens) (UniProt P35968); test: Inhibition of recombinant human KDR kinase expressed in insect Sf21 cells at 10 uM using Ulight-CAGAGAIETDKEYYTVKD as substrate after 60 mins by LANCE assay; outline: as §1
Chain of Vascular endothelial growth factor receptor 2 (Homo sapiens) (P35968 whole entry): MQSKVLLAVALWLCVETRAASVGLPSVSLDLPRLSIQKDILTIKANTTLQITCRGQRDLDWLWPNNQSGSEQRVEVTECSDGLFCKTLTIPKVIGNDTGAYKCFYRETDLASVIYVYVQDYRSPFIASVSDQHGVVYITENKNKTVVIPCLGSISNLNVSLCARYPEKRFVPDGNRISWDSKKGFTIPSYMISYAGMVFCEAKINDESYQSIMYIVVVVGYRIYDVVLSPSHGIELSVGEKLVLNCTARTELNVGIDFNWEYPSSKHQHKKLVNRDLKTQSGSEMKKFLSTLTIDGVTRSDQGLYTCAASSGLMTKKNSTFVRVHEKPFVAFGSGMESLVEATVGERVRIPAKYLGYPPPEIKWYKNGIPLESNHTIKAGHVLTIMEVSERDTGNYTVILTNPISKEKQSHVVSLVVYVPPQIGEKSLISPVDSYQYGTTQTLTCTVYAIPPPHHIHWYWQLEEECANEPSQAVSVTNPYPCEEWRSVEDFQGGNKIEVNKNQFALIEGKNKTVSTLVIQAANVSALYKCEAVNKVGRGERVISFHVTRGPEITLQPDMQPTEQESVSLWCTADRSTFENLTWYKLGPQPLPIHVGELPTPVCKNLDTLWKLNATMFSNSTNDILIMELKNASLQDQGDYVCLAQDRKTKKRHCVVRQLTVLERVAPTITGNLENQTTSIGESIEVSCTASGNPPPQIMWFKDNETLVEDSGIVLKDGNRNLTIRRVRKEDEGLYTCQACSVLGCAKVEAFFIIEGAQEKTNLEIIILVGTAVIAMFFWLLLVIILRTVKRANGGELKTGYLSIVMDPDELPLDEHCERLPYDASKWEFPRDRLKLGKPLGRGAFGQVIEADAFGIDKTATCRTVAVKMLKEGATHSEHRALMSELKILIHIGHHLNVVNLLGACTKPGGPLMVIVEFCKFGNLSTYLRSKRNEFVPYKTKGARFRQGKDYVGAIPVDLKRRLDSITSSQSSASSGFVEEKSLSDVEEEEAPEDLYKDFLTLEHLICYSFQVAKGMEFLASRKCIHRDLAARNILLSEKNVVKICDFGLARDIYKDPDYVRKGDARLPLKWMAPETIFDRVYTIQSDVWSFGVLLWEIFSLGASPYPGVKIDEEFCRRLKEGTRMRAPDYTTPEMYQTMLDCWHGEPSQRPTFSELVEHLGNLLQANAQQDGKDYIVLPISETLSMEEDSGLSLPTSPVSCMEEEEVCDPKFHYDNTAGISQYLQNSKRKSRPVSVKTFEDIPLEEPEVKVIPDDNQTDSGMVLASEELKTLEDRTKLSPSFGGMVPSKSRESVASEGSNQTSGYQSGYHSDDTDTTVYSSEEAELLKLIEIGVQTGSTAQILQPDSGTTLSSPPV

Q: For `CCc1cc(O)c(F)cc1-c1ccc2c(-c3nc4c([nH]3)CCN(C(=O)c3cnc(N5CCCCC5)cn3)C4)n[nH]c2c1`, which Activity (Salmonella typhimurium) is on record?
A: Non-Toxic

Q: What about the inhibition [1] of the same compound?
A: > 50%

Q: And the inhibition [2]?
A: > 50%

Q: What about the Drug metabolism [3] of the same compound?
A: 129 µL/min

Q: What about the CL (Rattus norvegicus [4]) of the same compound?
A: 48 mL/min/kg

Q: What about the Stability [5] of the same compound?
A: Stable

Q: And the Activity (Mus musculus [6])?
A: Non-Toxic

Q: And the Activity (Rattus norvegicus [7])?
A: Non-Toxic

Q: What about the inhibition (Rattus norvegicus [8]) of the same compound?
A: > 50%

Q: What about the fraction unbound [9] of the same compound?
A: ≤ 0.001

Q: What about the inhibition [10] of the same compound?
A: > 50%

Q: What about the Activity (Canis familiaris) of the same compound?
A: Non-Toxic

Q: What about the fraction unbound at 0.5 h [11] of the same compound?
A: ≤ 0.001

Q: And the fIC50 (JAK3/JAK1 (Homo sapiens))?
A: 1.8 nM

Q: And the fIC50 (JAK2/JAK1 (Homo sapiens))?
A: 2.1 nM

Q: And the IC50 [12]?
A: 5.2 µM

Q: What about the fIC50 [13] of the same compound?
A: 5.2 nM

Q: And the ED50 (Mus musculus [14])?
A: 3 µg

Q: What about the inhibition (Mus musculus [14]) of the same compound?
A: Dose-dependent effect

Q: And the Stability [15]?
A: Stable

Q: And the half-life [16]?
A: 2 h

Q: And the inhibition [17]?
A: > 50%

Q: What about the Stability [18] of the same compound?
A: Stable

Q: And the fIC50 (JAK1/TYK2 (Homo sapiens))?
A: 0.62 nM

Q: What about the “inhibition (INH)” value (Mus musculus [19]) of the same compound?
A: 100%

Q: And the “inhibition (INH)” value (Mus musculus [20])?
A: <50%

Q: What about the half-life [21] of the same compound?
A: 2.1 h

Q: And the Activity (Rattus norvegicus [22])?
A: Non-Toxic

Q: And the inhibition [23]?
A: > 50%
